Consider 48 compounds from PubChem BioAssay AID463185 (Molecular Libraries Program, Specialized Chemistry Center, …, 2010).

Structures are written as SMILES. Active and inactive are the calls of the source.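 The calls were made as follows: active = IC50 at or below 10 µM; inactive = the rest.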

The test deals with HeLa UbG76V-GFP reporter degradation, GFP imaging. Kind of test: blockers of UbG76V-GFP proteasomal turnover – imaging, human cells, dose response (AID 463185). An outline of the steps:
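System: UbG76V-GFP reporter HeLa cells / Also added: MG132 4 µM reporter accumulation step / Times: 1 h MG132, chase read 70–170 min / Detection: cell imaging of GFP fluorescence, mean of about 500 cells / Read-out: IC50 from Langmuir fit of % remaining decay rate versus DMSO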
Turning to `COc1ccccc1Nc1nc(N)nc(CCl)n1`, the IC50 is 21 µM (inactive).

Take `Cc1ccccc1CNc1nc(NCc2ccccc2)c2ccccc2n1`: the IC50 is 10 µM.

Turning to `N#C/C(=C(\O)COC(=O)COc1cccc(Br)c1)c1nc2ccccc2[nH]1`, the half-maximal inhibitory concentration (IC50) is 5.9 µM.

Turning to `Cc1cc(C)cc(OCC(=O)OC/C(O)=C(/C#N)c2nc3ccccc3[nH]2)c1`, the IC50 is 13 µM (inactive).

On to `Nc1nc(CCl)nc(Nc2ccc(F)cc2)n1`, for which the IC50 was 31 µM (inactive).

In the case of `Clc1ccc(CNc2nc(NCc3ccccc3)c3ccccc3n2)cc1Cl`, the IC50 was 4.6 µM.

As to `FC(F)(F)c1ccc(CNc2nc(NCc3ccccc3)c3ccccc3n2)cc1`, the concentration for half-maximal inhibition (IC50) was 2.5 µM.

As for `Cc1c(Cl)cccc1Nc1nc(N)nc(CCl)n1`, the IC50 is 5.9 µM.

Consider `FC(F)(F)c1cc(CNc2nc(NCc3ccccc3)c3ccccc3n2)ccc1Cl`, for which the IC50 is 4.6 µM.

For the compound `c1ccc(CNc2nc(NCc3ccccc3)c3ccccc3n2)cc1`, the IC50 is 2.3 µM.

On to `CC(C)c1ccc(Nc2nc(N)nc(CCl)n2)cc1`, for which the IC50 was 14 µM (inactive).

Consider `Fc1ccc(CNc2nc(NCc3ccccc3)c3ccccc3n2)cc1`, for which the IC50 is 2.8 µM.

With `Nc1nc(CCl)nc(Nc2cccc3ccccc23)n1`, the IC50 is 14 µM (inactive).

On to `Clc1cccc(CNc2nc(NCc3ccccc3)c3ccccc3n2)c1`, for which the IC50 is 3.7 µM.

On to `Nc1nc(CCl)nc(Nc2ccc(Cl)cc2)n1`, for which the IC50 was 8 µM.

Regarding `Brc1ccccc1CNc1nc(NCc2ccccc2)c2ccccc2n1`, the half-inhibitory concentration (IC50) is 6.7 µM.

Consider `Nc1nc(CCl)nc(Nc2ccc(Oc3ccccc3)cc2)n1`, for which the half-inhibitory concentration (IC50) was 3.7 µM.

Take `Nc1nc(CCl)nc(N2CCCc3ccccc32)n1`: the IC50 was 17 µM (inactive).

`Nc1nc(CCl)nc(Nc2ccc(Cl)c(Cl)c2)n1`: the IC50 is 5.7 µM.

In the case of `CCCOc1ccc(C(=O)CCC(=O)OC/C(O)=C(/C#N)c2nc3ccccc3[nH]2)cc1`, the 50% inhibitory concentration (IC50) was 6.1 µM.

In the case of `Fc1cccc(CNc2nc(NCc3ccccc3)c3ccccc3n2)c1`, the IC50 is 1.1 µM.

As for `Clc1ccc(CNc2nc(NCc3ccccc3)c3ccccc3n2)cc1`, the IC50 is 3.3 µM.

With `N#C/C(=C(\O)COC(=O)C1COc2ccccc2O1)c1nc2ccccc2[nH]1` (stereo not drawn), the IC50 was 10 µM.

Take `Nc1nc(CCl)nc(N(c2ccccc2)c2ccccc2)n1`: the 50% inhibitory concentration (IC50) was 10 µM.

Turning to `COc1ccc(CNc2nc(NCc3ccccc3)c3ccccc3n2)cc1`, the half-inhibitory concentration (IC50) is 3.3 µM.

As for `Nc1nc(Nc2cccc(Cl)c2)nc(C(Cl)Cl)n1`, the IC50 was 13 µM (inactive).

For `Cc1cccc(Nc2nc(N)nc(CCl)n2)c1C`, the IC50 is 27 µM (inactive).

Regarding `N#C/C(=C(\O)COC(=O)COc1ccc(Cl)cc1)c1nc2ccccc2[nH]1`, the 50% inhibitory concentration (IC50) is 2.6 µM.

As to `Cc1cccc(C)c1OCC(=O)OC/C(O)=C(/C#N)c1nc2ccccc2[nH]1`, the IC50 was 15 µM (inactive).

For `CN(c1ccccc1)c1nc(N)nc(CCl)n1`, the IC50 is 31 µM (inactive).

Take `CCc1ccc(Nc2nc(N)nc(CCl)n2)cc1`: the IC50 was 18 µM (inactive).

Consider `COc1cccc(Nc2nc(N)nc(CCl)n2)c1`, for which the IC50 was 23 µM (inactive).

For `Brc1ccc(CNc2nc(NCc3ccccc3)c3ccccc3n2)cc1`, the 50% inhibitory concentration (IC50) is 6.7 µM.

For `N#C/C(=C(\O)COC(=O)CNc1ccc(C(F)(F)F)cc1[N+](=O)[O-])c1nc2ccccc2[nH]1`, the IC50 was 6.5 µM.

Take `COc1ccccc1CNc1nc(NCc2ccccc2)c2ccccc2n1`: the IC50 was 4.8 µM.

As for `Brc1cccc(CNc2nc(NCc3ccccc3)c3ccccc3n2)c1`, the IC50 was 1.3 µM.

For the compound `Cc1cccc(CNc2nc(NCc3ccccc3)c3ccccc3n2)c1`, the 50% inhibitory concentration (IC50) is 4.1 µM.

On to `Cc1ccc(CNc2nc(NCc3ccccc3)c3ccccc3n2)cc1`, for which the IC50 was 2.4 µM.

Regarding `CCc1nc2ccccc2n1CC(=O)OC/C(O)=C(/C#N)c1nc2ccccc2[nH]1`, the IC50 is 7.2 µM.

Turning to `COc1cccc(CNc2nc(NCc3ccccc3)c3ccccc3n2)c1`, the IC50 is 1.7 µM.

As to `Fc1ccccc1CNc1nc(NCc2ccccc2)c2ccccc2n1`, the concentration for half-maximal inhibition (IC50) is 3.4 µM.

For the compound `N#C/C(=C(\O)COC(=O)CCC(=O)c1ccc2c(c1)OCCO2)c1nc2ccccc2[nH]1`, the IC50 was 6.3 µM.

Consider `Cc1cc(OCC(=O)OC/C(O)=C(/C#N)c2nc3ccccc3[nH]2)ccc1Cl`, for which the IC50 is 16 µM (inactive).

Consider `Clc1ccccc1CNc1nc(NCc2ccccc2)c2ccccc2n1`, for which the IC50 was 4.1 µM.

For the compound `N#C/C(=C(\O)COC(=O)c1ccccc1Cc1ccccc1)c1nc2ccccc2[nH]1`, the 50% inhibitory concentration (IC50) is 3.4 µM.

As for `COc1cc([N+](=O)[O-])ccc1Nc1nc(N)nc(CCl)n1`, the IC50 was 22 µM (inactive).

Take `Nc1nc(CCl)nc(N2CCc3ccccc32)n1`: the IC50 was 10.4 µM (inactive).

Turning to `Cc1ccc(Nc2nc(N)nc(CCl)n2)cc1`, the IC50 was 26 µM (inactive).

In general, IC50 refers to the concentration at which inhibition is half-maximal.
